Measured values pooled from the literature.
Each line is one published result; the experiments were not run side by side.
JAK1 JH2: Tyrosine-protein kinase JAK1, JH2 (JAK1, Homo sapiens, UniProt P23458)
JAK1 JH1: Tyrosine-protein kinase JAK1, JH1 (JAK1, Homo sapiens, UniProt P23458)
JAK1: Tyrosine-protein kinase JAK1 (JAK1, Homo sapiens, UniProt P23458)

CS(=O)(=O)N1CCCC(NC(=O)[C@H](CCC2CCCCC2)NC(=O)c2ccc(CNC(=O)c3cnc4ccccn34)cc2)C1 (some centres unmarked)
remaining binding (JAK1 JH2; cell-free assay; competition with immobilised ligand; 0.1 µM): 100%

Cc1cnn2ncc(-c3ccnc(N(C)C)n3)c2c1
remaining binding (JAK1 JH1; cell-free assay; competition with immobilised ligand; 1 µM): 98%

c1ccc(N2CCN(Cc3nc4ccccc4[nH]3)CC2)nc1
remaining binding (JAK1 JH2; binding; competition with immobilised ligand; 1 µM): 76%

CN(C)c1nccc(-c2cnc3ncccn23)n1
remaining binding (JAK1; binding; 1 µM): 67%

CN(C(=O)c1ccccc1)c1cc(N(C)c2ccc3c(c2)CCc2ccc(C(=O)NCCN4CCOCC4)cc2C3=O)ccc1F
remaining binding (JAK1 JH2; cell-free assay; competition with immobilised ligand; 1 µM): 88%

COc1ccnn2ncc(-c3ccnc(N(C)C)n3)c12
remaining binding (JAK1; binding; 1 µM): 74%

COc1cnc(Nc2cccc(S(N)(=O)=O)c2)nc1N1CCN(c2ccccc2)CC1
remaining binding (JAK1 JH1; binding; competition with immobilised ligand; 1 µM): 48%

CN(C)c1ncc(F)c(-c2cnn3ncccc23)n1
remaining binding (JAK1 JH1; cell-free assay; competition with immobilised ligand; 1 µM): 100%

Cc1cnc(Nc2ccc(C(=O)N3CCC(N4CCCC4)CC3)cc2)nc1-c1cc2ccccc2s1
remaining binding (JAK1 JH2; binding; competition with immobilised ligand; 1 µM): 0%

CO[C@H]1CC[C@H](CNc2ccc(S(=O)(=O)NC(=O)c3ccc(N4CCN(CC5=C(c6ccc(Cl)cc6)CC(C)(C)CC5)CC4)cc3Oc3cnc4[nH]ccc4c3)cc2[N+](=O)[O-])CC1
remaining binding (JAK1 JH2; cell-free assay; competition with immobilised ligand; 1 µM): 100%

O=C(c1ccc(Nc2ncc(Cl)c(-c3ccc(Cl)s3)n2)cc1)N1CCC(N2CCCC2)CC1
remaining binding (JAK1 JH2; binding; competition with immobilised ligand; 1 µM): 3.9%

COc1cnc(Nc2cccc(S(N)(=O)=O)c2)nc1N1CCN(c2ccccc2)C(=O)C1
remaining binding (JAK1 JH2; binding; competition with immobilised ligand; 1 µM): 44%

N[C@@H]1CCN(c2nccc(-c3cnn4ncccc34)n2)C1
remaining binding (JAK1 JH1; cell-free assay; competition with immobilised ligand; 1 µM): 100%

COc1ncc2cc3ccccc3nc2c1C#N
remaining binding (JAK1 JH2; cell-free assay; competition with immobilised ligand; 5 µM): 67%

CCN1CCN(Cc2ccc(C(=O)Nc3ccc(C)c(Oc4ccc5c(c4)CC(=O)N5)c3)cc2C(F)(F)F)CC1
remaining binding (JAK1 JH2; binding; competition with immobilised ligand; 1 µM): 100%

c1cncc(-c2cccc(Nc3nccc(NC4CCCCC4)n3)c2)c1
remaining binding (JAK1 JH2; binding; competition with immobilised ligand; 10 µM): 0.2%

C[C@H]1CCN(c2nccc(-c3cnn4ncccc34)n2)C1
remaining binding (JAK1; binding; 1 µM): 62%

O=C(Nc1c[nH]nc1C(=O)NC1CCNCC1)c1cc(F)cc(F)c1
remaining binding (JAK1 JH2; binding; competition with immobilised ligand; 1 µM): 82%

F[C@@H]1CCN(c2nccc(-c3cnn4ncccc34)n2)C1
remaining binding (JAK1 JH1; cell-free assay; competition with immobilised ligand; 1 µM): 100%

O=C(NCC1CCOCC1)c1n[nH]cc1NC(=O)c1c(F)cccc1F
remaining binding (JAK1 JH2; binding; competition with immobilised ligand; 1 µM): 90%

CN1CCN(c2ccc(Nc3nccc(-c4ccccc4)n3)cc2C(F)(F)F)CC1
remaining binding (JAK1; binding; 10 µM): 0.45%

O=C(c1ccc(Nc2ncc(Cl)c(-c3cc4ccccc4s3)n2)cc1)N1CCC(N2CCCC2)CC1
remaining binding (JAK1 JH2; binding; competition with immobilised ligand; 1 µM): 0.9%

COc1ccc2c(c1)O[C@@H](c1ccc(OC)c(OC)c1)C[C@H]2NC(=O)C1(c2ccc3c(c2)OC(F)(F)O3)CC1
remaining binding (JAK1 JH2; cell-free assay; competition with immobilised ligand; 1 µM): 90%

Nc1ncc2c(n1)-c1c([nH]c3ccc(C#CC4CC4)cc13)CCCC2
remaining binding (JAK1 JH1; binding; competition with immobilised ligand; 1 µM): 100%

O=C(NCCCN1CCOCC1)c1ccc(Nc2ncc(Cl)c(-c3ccc(Cl)s3)n2)cc1
remaining binding (JAK1 JH1; binding; competition with immobilised ligand; 1 µM): 4.6%

CN(C)c1nccc(-c2cnn3ncccc23)n1
remaining binding (JAK1 JH1; cell-free assay; competition with immobilised ligand; 1 µM): 69%

O=C(O)[C@@H]1[C@@H](Cn2nnc3ccccc3c2=O)CC[C@H]1C(=O)c1ccc(OCCC2CCOCC2)cc1
remaining binding (JAK1 JH2; cell-free assay; competition with immobilised ligand; 1 µM): 100%

O=C(c1ccc(Nc2nccc(-c3cc4ccccc4s3)n2)cc1)N1CCC(N2CCCC2)CC1
remaining binding (JAK1 JH1; binding; competition with immobilised ligand; 1 µM): 82%

CC1=C(C#N)C(c2ccc3c(c2)c(NC(=O)c2ccccc2C)nn3C)C(C#N)=C(C)N1
remaining binding (JAK1 JH1; cell-free assay; competition with immobilised ligand; 1 µM): 100%

CNC(=O)[C@@H]1CC[C@@H](n2c(-c3ccc4cnccc4c3)nc3ccc(C(=O)NCc4cccc(C(N)=O)c4)cc32)C1
remaining binding (JAK1 JH2; binding; competition with immobilised ligand; 1 µM): 60%

CCC(=N\O)/C(C)=C/c1ccc(F)cc1
remaining binding (JAK1 JH2; cell-free assay; competition with immobilised ligand; 1 µM): 88%

O=C(NCCCN1CCOCC1)c1ccc(Nc2nccc(-c3cc4ccccc4s3)n2)cc1
remaining binding (JAK1 JH2; binding; competition with immobilised ligand; 1 µM): 41%
